Assay results from ChEMBL document CHEMBL1255243, “Resistance of Porphyromonas gingivalis ATCC 33277 to direct killing by antimicrobial peptides is protease independent” (2008).
Active and inactive are the calls of the source. The rule behind the calls is not given here.

Assays:
Streptococcus mutans [1] = assay: Antibacterial activity against Streptococcus mutans ATCC 27351 assessed as growth inhibition at 40 ug/ml following preincubation of compound with supernatant of Porphyromonas gingivalis ATCC 33277; assay type: functional, organism-based
Method in brief: (§1)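 Stationary-phase P. gingivalis or A. actinomycetemcomitans cultures were spun 10 min at 10,000 × g and the supernatant filter-sterilised (0.2 μm). Peptide was preincubated with 20% (final) filtrate for varying times. It was then added to S. mutans (overnight culture diluted 1:10 in BHI, bath-sonicated 1 min), grown at 37°C in 5% CO2, and read at OD650. % inhibition: no-peptide = 0%, fresh-medium-preincubated peptide = 100%. Mean ± SD, three independent experiments.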

Streptococcus mutans [2] = assay: Antibacterial activity against Streptococcus mutans ATCC 27351 assessed as growth inhibition at 40 ug/ml following preincubation of compound with supernatant of Aggregatibacter actinomycetemcommitans ATCC 29523; assay type: functional, organism-based; method in brief: as §1
Streptococcus mutans [3] = assay: Antibacterial activity against Streptococcus mutans assessed as growth inhibition at 40 ug/ml following preincubation of compound with supernatant of Porphyromonas gingivalis ATCC 33277
Streptococcus mutans [4] = assay: Antibacterial activity against Streptococcus mutans assessed as growth inhibition at 40 ug/ml following preincubation of compound with supernatant of Aggregatibacter actinomycetemcommitans ATCC 29523
Porphyromonas gingivalis [5] = assay: Antibacterial activity against Porphyromonas gingivalis ATCC 33277; assay type: functional, organism-based
Method in brief: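 Increasing amounts of peptide were added to a growing anaerobic P. gingivalis culture. Percent growth inhibition was calculated relative to untreated cells (0%). Means ± SD of three independent experiments.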

Streptococcus mutans [6] = assay: Antibacterial activity against Streptococcus mutans ATCC 27351 assessed as growth inhibition at 5 ug/ml following preincubation of compound with supernatant of Porphyromonas gingivalis ATCC 33277; assay type: functional, organism-based; method in brief: as §1
Streptococcus mutans [7] = assay: Antibacterial activity against Streptococcus mutans ATCC 27351 assessed as growth inhibition at 5 ug/ml following preincubation of compound with supernatant of Aggregatibacter actinomycetemcommitans ATCC 29523; assay type: functional, organism-based; method in brief: as §1
Porphyromonas gingivalis [8] = assay: Binding affinity to membranes of Porphyromonas gingivalis KDP136 using Alexa Fluor-labeled compound at 0.8 mg/ml by fluorimetric assay
Streptococcus mutans [9] = assay: Antibacterial activity against Streptococcus mutans assessed as growth inhibition at 5 ug/ml following preincubation of compound with supernatant of Porphyromonas gingivalis ATCC 33277
Streptococcus mutans [10] = assay: Antibacterial activity against Streptococcus mutans assessed as growth inhibition at 5 ug/ml following preincubation of compound with supernatant of Aggregatibacter actinomycetemcommitans ATCC 29523
Porphyromonas gingivalis [11] = assay: Antibacterial activity against protease deficient Porphyromonas gingivalis KDP136; assay type: functional
Escherichia coli [12] = assay: Antibacterial activity against Escherichia coli ATCC 25922 assessed as growth inhibition at 100 ug/ml following preincubation of compound with supernatant of Porphyromonas gingivalis ATCC 33277; assay type: functional, organism-based
Method in brief: (§2)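 Peptide preincubated with filter-sterilized stationary-phase culture supernatant (20% final) for set times, then 10 µl added to 190 µl E. coli overnight culture (diluted 1:5,000 in BHI, sonicated 1 min); peptide 100 μg/ml final on cells; aerobic growth; OD650 read; % inhibition relative to no-peptide (0%) and medium-preincubated peptide (100%); three independent experiments in triplicate, mean ± SD.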

Streptococcus mutans [13] = assay: Antibacterial activity against Streptococcus mutans ATCC 27351 assessed as growth inhibition at 100 ug/ml following preincubation of compound with supernatant of Porphyromonas gingivalis ATCC 33277; assay type: functional, organism-based
Method in brief: (§3)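 Peptide at 100 μg/ml incubated with filter-sterilized stationary-phase culture supernatant (20% final) for set times; 10 µl added to 190 µl S. mutans overnight culture diluted 1:10 in BHI and sonicated 1 min; grown at 37°C, 5% CO2; OD650 read; % inhibition relative to no-peptide (0%) and medium-preincubated peptide (100%); three experiments in triplicate, mean ± SD.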

Streptococcus mutans [14] = assay: Antibacterial activity against Streptococcus mutans ATCC 27351 assessed as growth inhibition at 100 ug/ml following preincubation of compound with supernatant of Aggregatibacter actinomycetemcommitans ATCC 29523; assay type: functional, organism-based; method in brief: as §3
Escherichia coli [15] = assay: Antibacterial activity against Escherichia coli ATCC 25922 assessed as growth inhibition at 100 ug/ml following preincubation of compound with supernatant of Aggregatibacter actinomycetemcommitans ATCC 29523; assay type: functional, organism-based; method in brief: as §2

For H-KRLFKKLLFSLRKY-NH2, which Activity (Streptococcus mutans [1]) is on record?
The Activity was “inactive”.

What about the Activity (Streptococcus mutans [2]) of the same compound?
Its Activity is “Active”.

And the Activity (Streptococcus mutans [3])?
The Activity was “inactive”.

What about the Activity (Streptococcus mutans [4]) of the same compound?
The Activity was “Active”.

H-ALWKTLLKKVLKAAA-NH2 was tested. Which Activity (Porphyromonas gingivalis [5]) did it give?
Its Activity is “inactive”.

What about the Activity (Streptococcus mutans [6]) of the same compound?
The Activity was “inactive”.

What about the Activity (Streptococcus mutans [7]) of the same compound?
The Activity was “Active”.

And the Activity (Porphyromonas gingivalis [8])?
The Activity was “inactive”.

And the Activity (Streptococcus mutans [9])?
The Activity was “inactive”.

What about the Activity (Streptococcus mutans [10]) of the same compound?
The Activity was “Active”.

With CC[C@H](C)[C@H](NC(=O)[C@H](CCCCN)NC(=O)[C@H](CCC(=O)O)NC(=O)[C@H](CCCCN)NC(=O)[C@H](CO)NC(=O)[C@H](CCCCN)NC(=O)[C@H](CCCNC(=N)N)NC(=O)[C@H](Cc1ccccc1)NC(=O)[C@H](Cc1ccccc1)NC(=O)[C@H](CC(=O)O)NC(=O)CNC(=O)[C@H](CC(C)C)NC(=O)[C@@H](N)CC(C)C)C(=O)NCC(=O)N[C@@H](CCCCN)C(=O)N[C@@H](CCC(=O)O)C(=O)N[C@@H](Cc1ccccc1)C(=O)N[C@@H](CCCCN)C(=O)N[C@@H](CCCNC(=N)N)C(=O)N[C@H](C(=O)N[C@H](C(=O)N[C@@H](CCC(N)=O)C(=O)N[C@@H](CCCNC(=N)N)C(=O)N[C@H](C(=O)N[C@@H](CCCCN)C(=O)N[C@@H](CC(=O)O)C(=O)N[C@@H](Cc1ccccc1)C(=O)N[C@@H](CC(C)C)C(=O)N[C@@H](CCCNC(=N)N)C(=O)N[C@@H](CC(N)=O)C(=O)N[C@@H](CC(C)C)C(=O)N[C@H](C(=O)N1CCC[C@H]1C(=O)N[C@@H](CCCNC(=N)N)C(=O)N[C@H](C(=O)N[C@@H](CCC(=O)O)C(=O)N[C@@H](CO)C(=O)O)[C@@H](C)O)C(C)C)[C@@H](C)CC)C(C)C)[C@@H](C)CC [CATHELICIDIN] as the compound, how does the MIC (Porphyromonas gingivalis [11]) read?
The MIC was greater than 200 µg/mL.

What about the Activity (Escherichia coli [12]) of the same compound?
Its Activity is “inactive”.

And the Activity (Streptococcus mutans [13])?
Its Activity is “inactive”.

What about the Activity (Streptococcus mutans [14]) of the same compound?
Its Activity is “Active”.

What about the Activity (Escherichia coli [15]) of the same compound?
Its Activity is “Active”.
